Data on seven compounds can be found in ChEMBL document CHEMBL4390653, “Potential anti-herpes and cytotoxic action of novel semisynthetic digitoxigenin-derivatives” (Eur J Med Chem, 2019).

By IC50 is commonly meant the concentration at which inhibition is half-maximal. The term CC50 denotes the concentration that lowers cell viability or growth by half.

The subject of one series is MRC5. Put plainly: Cytotoxicity against human MRC5 cells assessed as inhibition of cell viability after 48 hrs by SRB assay. The class given is cell-based. Particulars: MRC5, 48 h. The procedure, abridged: (§1)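 Cells seeded at 2.5 × 10^4 per well and exposed to a concentration range for 48 h, then SRB total-protein stain. PC3 grown in phenol-red-free DMEM with 1% glutamine; LNCaP in phenol-red-free RPMI 1640 with glutamine and non-essential amino acids. HCT-8 and H460 in RPMI 1640. MRC-5 (plus glutamine and non-essential amino acids) and primary gingival fibroblasts in DMEM. All media had 10% FBS, 37 °C, 5% CO2. Paclitaxel was the reference. IC50 versus untreated controls by nonlinear regression, three independent experiments.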
A general note: The SRB assay estimates cell density from bound dye.

Series [1] is described as follows: Cytotoxicity against human HGF cells assessed as inhibition of cell viability after 48 hrs by SRB assay. The class given is cell-based. The procedure, abridged:
as §1

A further series concerns HCT-8. As to the kind of experiment: Cytotoxicity against human HCT8 cells assessed as inhibition of cell viability after 48 hrs by SRB assay. Particulars: HCT-8, 48 h. The class given is functional, cell-based. The procedure, abridged:
as §1

Series [2] relates to Human alphaherpesvirus 2. As to the kind of experiment: Antiviral activity against Herpes simplex virus 2-333 infected in African green monkey Vero cells assessed as inhibition of viral replication after 48 hrs by naphthol blue-black staining-based plaque reduction assay. The series is classed as functional, organism-based. Particulars: Human alphaherpesvirus 2, 333, Vero. The procedure, abridged:
(§2)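 Vero cells in MEM with 10% FBS, 37 °C, 5% CO2. Confluent monolayers (2.5 × 10^5 cells/well) infected with about 100 PFU for 1 h at 37 °C. Non-cytotoxic concentrations were added after infection. Cells were then PBS-washed and overlaid with MEM plus 1.5% carboxymethylcellulose, with or without compound, for 48 h. Fixed, naphthol blue-black stained, plaques counted under a stereomicroscope. IC50 versus untreated controls by nonlinear regression; mean of three independent experiments.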

In series [3] the test system is Human alphaherpesvirus 1. As to the kind of experiment: Potency index, ratio of IC50 for acyclovir to IC50 for test compound for antiviral activity against acyclovir-sensitive Herpes simplex virus 1 KOS infected in African green monkey Vero cells assessed as inhibition of viral replication after 48 hrs by naphthol blue-black staining-based plaque reduction assay. The series is classed as functional, strain KOS. Background: Plaques are areas of infected cells; plaque reduction assays count them against a control.

Series [4] in a line: Inhibition of porcine cortex Na+/K+-ATPase alpha1/2/3 subunit using ATP as substrate preincubated for 30 mins followed by substrate addition and measured after 30 mins by malachite green reagent-based assay. Further details: species or system Sus scrofa.
A short description of series [5]: Selectivity index, ratio of Cytotoxicity against African green monkey Vero cells assessed as reduction in cell viability after 48 hrs by SRB assay to Antiviral activity against Herpes simplex virus 2-333 infected in African green monkey Vero cells assessed as inhibition of viral replication after 48 hrs by naphthol blue-black staining-based plaque reduction assay. The class given is toxicity. The following applies: Vero cells infected with HSV-2 333, read-out: Ratio CC50/IC50. A digest of the protocol: (§3)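 Selectivity index = CC50 in Vero cells (SRB, 48 h) divided by plaque-reduction IC50 for the same virus strain.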

Series [6] deals with Human alphaherpesvirus 1. Put plainly: Antiviral activity against acyclovir-resistant Herpes simplex virus 1 29-R infected in African green monkey Vero cells assessed as inhibition of viral replication after 48 hrs by naphthol blue-black staining-based plaque reduction assay. The class given is functional, organism-based. Particulars: Human alphaherpesvirus 1, 29-R, Vero, 48 h; read-out: IC50. The procedure, abridged: as §2

Series [7] in a line: Selectivity index, ratio of Cytotoxicity against African green monkey Vero cells assessed as reduction in cell viability after 48 hrs by SRB assay to Antiviral activity against acyclovir-resistant Herpes simplex virus 1 29-R infected in African green monkey Vero cells assessed as inhibition of viral replication after 48 hrs by naphthol blue-black staining-based plaque reduction assay. The series is classed as toxicity. Particulars: Vero cells infected with HSV-1 29-R, read-out: Ratio CC50/IC50. The procedure, abridged: as §3

Another series concerns NCI-H460. As to the kind of experiment: Cytotoxicity against human H460 cells assessed as inhibition of cell viability after 48 hrs by SRB assay. The series is classed as functional, cell-based. The following applies: NCI-H460, 48 h. The procedure, abridged:
as §1

In the next series the test system is PC-3. As to the kind of experiment: Cytotoxicity against human PC3 cells assessed as inhibition of cell viability after 48 hrs by SRB assay. Particulars: PC-3, 48 h. The series is classed as functional, cell-based. A digest of the protocol: as §1
Series [8] in a line: Selectivity index, ratio of Cytotoxicity against African green monkey Vero cells assessed as reduction in cell viability after 48 hrs by SRB assay to Antiviral activity against acyclovir-sensitive Herpes simplex virus 1 KOS infected in African green monkey Vero cells assessed as inhibition of viral replication after 48 hrs by naphthol blue-black staining-based plaque reduction assay. The series is classed as toxicity. The following applies: Vero cells infected with HSV-1 KOS, read-out: Ratio CC50/IC50. The procedure, abridged:
as §3

Series [9] has as its system Human alphaherpesvirus 1. As to the kind of experiment: Antiviral activity against acyclovir-sensitive Herpes simplex virus 1 KOS infected in African green monkey Vero cells assessed as inhibition of viral replication after 48 hrs by naphthol blue-black staining-based plaque reduction assay. The class given is functional, organism-based. The following applies: Human alphaherpesvirus 1, strain KOS. The procedure, abridged:
as §2

The nature of series [10]: Cytotoxicity against African green monkey Vero cells assessed as reduction in cell viability after 48 hrs by SRB assay. The following applies: chlorocebus sabaeus. The class given is cell-based. A digest of the protocol:
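Vero cells in MEM with 10% FBS, seeded at 2.5 × 10^4 cells/well. Exposed to a range of concentrations for 48 h at 37 °C, 5% CO2, then sulforhodamine B total-protein staining. CC50 is the concentration reducing viability by 50% versus untreated controls, from nonlinear regression; mean ± SD of three independent experiments.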

Series [11] relates to Human alphaherpesvirus 2. As to the kind of experiment: Potency index, ratio of IC50 for acyclovir to IC50 for test compound for antiviral activity against Herpes simplex virus 2-333 infected in African green monkey Vero cells assessed as inhibition of viral replication after 48 hrs by naphthol blue-black staining-based plaque reduction assay. The series is classed as functional.

The subject of a further series is LNCaP. Put plainly: Cytotoxicity against human LNCAP cells assessed as inhibition of cell viability after 48 hrs by SRB assay. The class given is functional, cell-based. A digest of the protocol: as §1
A further series deals with A549. As to the kind of experiment: Cytotoxicity against human A549 cells assessed as inhibition of cell viability after 48 hrs by SRB assay. The class given is functional, cell-based. Particulars: A549, 48 h.

In the case of `C[C@]12CC[C@H](NC(=O)CO)C[C@H]1CC[C@@H]1[C@@H]2CC[C@]2(C)[C@@H](C3=CC(=O)OC3)CC[C@]12O`, the IC50 came to 250 nM in the series with MRC5; 1670 nM in series [1]; 690 nM with HCT-8; 300 nM in the series on Human alphaherpesvirus 2 [2]; 843 nM in series [4]; 190 nM with Human alphaherpesvirus 1 [6]. The IC50 with NCI-H460 came out at 260 nM; in the series with PC-3, 420 nM; in the series with Human alphaherpesvirus 1 [9] it was 240 nM; in the series with LNCaP, 810 nM. Further, the “Ratio IC50” value in the series with Human alphaherpesvirus 1 [3] was 6; in the series on Human alphaherpesvirus 2 [11] it was 11. In addition, the selectivity ratio at 48 h in series [5] was more than 1000; in [7], more than 1580; in series [8], more than 1250. The CC50 at 48 h in [10] was more than 300000 nM.

Take `C[C@@H](O)[C@H](O)[C@@H](O)CCN[C@H]1CC[C@@]2(C)[C@H](CC[C@@H]3[C@@H]2CC[C@]2(C)[C@@H](C4=CC(=O)OC4)CC[C@]32O)C1`: the IC50 in the series with MRC5 is 550 nM; in series [1] it was 2550 nM; with HCT-8 it was 1250 nM; in the series with A549, 680 nM; in the series on Human alphaherpesvirus 2 [2] it was 1270 nM; in [4], 2040 nM. For the same compound, the 50% inhibitory concentration (IC50) is 3230 nM in the series with Human alphaherpesvirus 1 [6]; 370 nM with NCI-H460; 1220 nM in the series with PC-3; 1460 nM in the series on Human alphaherpesvirus 1 [9]; 2460 nM in the series on LNCaP. Further, the selectivity ratio at 48 h in series [5] is more than 236; in [7] it was more than 92.9; in series [8], more than 206. Also, the CC50 at 48 h in series [10] was more than 300000 nM.

For `C[C@]12CC[C@H](NC(=O)CNc3ccc(C#N)cc3)C[C@H]1CC[C@@H]1[C@@H]2CC[C@]2(C)[C@@H](C3=CC(=O)OC3)CC[C@]12O`, the IC50 with MRC5 turned out to be 1060 nM; in [1], 2090 nM; with HCT-8, 1250 nM; with A549, 540 nM; in the series with Human alphaherpesvirus 2 [2], 1000 nM; in [4] it was 4160 nM. The half-maximal inhibitory concentration (IC50) is 420 nM in the series on Human alphaherpesvirus 1 [6]; 250 nM in the series on NCI-H460; 910 nM in the series on PC-3; 600 nM with Human alphaherpesvirus 1 [9]; 2080 nM with LNCaP. Moreover, the selectivity ratio at 48 h in series [5] was more than 300; in series [7] it was more than 714; in series [8], more than 500. Besides, the CC50 at 48 h in series [10] is more than 300000 nM.

In the case of `C[C@]12CC[C@H](n3cc(CO[C@H]4O[C@H](CO)[C@@H](O)[C@H](O)[C@@H]4O)nn3)C[C@H]1CC[C@@H]1[C@@H]2CC[C@]2(C)[C@@H](C3=CC(=O)OC3)CC[C@]12O`, the half-inhibitory concentration (IC50) in the series on MRC5 was found to be 360 nM; in series [1], 1410 nM; with HCT-8, 1020 nM; in the series on A549, 580 nM; with Human alphaherpesvirus 2 [2] it was 410 nM; in [4], 5470 nM. The IC50 in the series on Human alphaherpesvirus 1 [6] is 370 nM; with NCI-H460, 240 nM; with PC-3 it was 580 nM; with Human alphaherpesvirus 1 [9], 550 nM; in the series on LNCaP, 1660 nM. Further, the selectivity ratio at 48 h is more than 732 in series [5], more than 811 in [7] and more than 546 in [8]. Besides, the CC50 at 48 h in series [10] was more than 300000 nM.

In the case of `C[C@]12CC[C@H](NC(=O)CNCCO)C[C@H]1CC[C@@H]1[C@@H]2CC[C@]2(C)[C@@H](C3=CC(=O)OC3)CC[C@]12O`, the IC50 in the series with MRC5 is 130 nM; in series [1] it was 660 nM; with HCT-8, 90 nM; with A549 it was 190 nM; with Human alphaherpesvirus 2 [2] it was 270 nM; in [4] it was 1990 nM. The IC50 in the series on Human alphaherpesvirus 1 [6] came out at 180 nM; in the series with NCI-H460, 70 nM; with PC-3, 180 nM; in the series on Human alphaherpesvirus 1 [9], 230 nM; in the series on LNCaP, 130 nM. In addition, the “Ratio IC50” value with Human alphaherpesvirus 1 [3] stood at 6; with Human alphaherpesvirus 2 [11], 12. Further, the selectivity ratio at 48 h in [5] is more than 1110; in [7], more than 1670; in series [8], more than 1300. Besides, the CC50 at 48 h in series [10] was more than 300000 nM.

Consider `C[C@]12CC[C@H](O)C[C@H]1CC[C@@H]1[C@@H]2CC[C@]2(C)[C@@H](C3=CC(=O)OC3)CC[C@]12O` [DIGITOXIGENIN], for which the IC50 with MRC5 was found to be 1160 nM; in series [1], 1470 nM; in the series on HCT-8 it was 2480 nM; with A549, 1680 nM; in the series on Human alphaherpesvirus 2 [2] it was 3230 nM; in the series with Human alphaherpesvirus 1 [6], 1020 nM. In addition, the IC50 in the series on NCI-H460 stood at 920 nM; with PC-3, 2410 nM; with Human alphaherpesvirus 1 [9], 1090 nM; in the series on LNCaP, 3700 nM. Moreover, the figures for the selectivity ratio at 48 h in series [5], in [7] and in series [8] were 8.53, 27 and 25.3, respectively. In series [10], the CC50 at 48 h came out at 27500 nM.

Consider `CC(=O)O[C@H]1C(=O)[C@@]2(C)[C@H]([C@H](OC(=O)c3ccccc3)[C@]3(O)C[C@H](OC(=O)[C@H](O)[C@@H](NC(=O)c4ccccc4)c4ccccc4)C(C)=C1C3(C)C)[C@]1(OC(C)=O)CO[C@@H]1C[C@@H]2O` [PACLITAXEL], for which the IC50 is more than 200000 nM with MRC5; more than 200000 nM in series [1]; 170 nM in the series with HCT-8; 110 nM in the series on A549; 80 nM in the series on NCI-H460; 670 nM in the series with PC-3. For the same compound, the IC50 with LNCaP was 21000 nM.
